# This excerpt belongs to a sample that is enriched for hits.
# PTEN del growth = PTEN-deleted cell growth suppression. HCT116 PTEN-null viability, CellTiter-Glo, 60 h; stronger effect = lower value. viability, % at 10 µM. hit rate 1.2% among 140,000. AID 827;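 active = viability at or below a set limit, 4 SD under the median of all tested compounds, cut at about 3.7% in these data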;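 also: PTEN knockout HCT116 line with beta catenin targeted HCT116 as companion control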
# bCat KO growth = beta-catenin-lacking colon tumor cell growth suppression; viability, % at 10 µM; AID 818; HCT116 beta-catenin knockout viability, CellTiter-Glo, 60 h; stronger effect = lower value; hit rate 1.5% among 140,000;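 active = viability at or under a set limit, the compound median less 4 SD, cut at about 6% in these data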
# HUVEC prolif 384 = blocks proliferation of human endothelial cells | HUVEC proliferation, CellTiter-Glo luminescence, 72 h; stronger effect = lower value | viability, % at 10 µM (by protocol) | hit rate 1.1% among 86,000;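 active = viability at or below 30%; inactive = viability above 30%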
# H69AR inhibit = blocks growth of human H69AR lung tumor cells. viability, % at 10 µM. H69AR lung tumor viability, ATP luminescence, 72 h; stronger effect = lower value. AID 598. hit rate 6% among 85,000;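 active = viability at or below 40%; inactive = viability above 40%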;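 also: multidrug resistant small cell line overexpressing MRP-1 efflux transporter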
# Fibroblast inh = blocks proliferation of human lung fibroblasts; LL 47 human lung fibroblast viability, ATP luminescence; stronger effect = lower value; viability, % at 10 µM; hit rate 1.1% among 85,000;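 active = viability at or below 50% in the single dose screen; inactive = viability above 50%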;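 also: compound exposure lasted 72 h before the ATP readout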
#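 Material: Human LL 47 lung fibroblast cells | Input: 1,150 cells/well | Buffer or medium: IMEM plus 15% FBS | Compound dosing: 0.1% DMSO in all compound wells | Times: Overnight cell rest, 72 h compound treatment at 37 °C | Signal: CellTiter-Glo luminescence measuring cellular ATP | Measure: % viability versus median cells-only luminescence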
# A number is an active result; – = inactive; · = no result given.
SMILES,PTEN del growth,bCat KO growth,HUVEC prolif 384,H69AR inhibit,Fibroblast inh
COc1ccccc1-c1c(C)nn2c(N3CCCCCC3)cc(C)nc12,3.2,2.6,·,·,·
CC1(C)CC(=O)C2=C(C1)N(c1ccccc1)C(N)=C(C#N)C2c1cccnc1 (configuration not stated),–,–,–,35,–
COc1cccc(C(=O)CSc2nnc(-c3cccs3)o2)c1,–,–,–,–,–
O=C(Nc1ccc2nn(-c3ccccc3)nc2c1)c1ccc(Br)o1,–,–,–,30,–
CCc1nc(SCc2ccc(F)cc2)[nH]c(=O)c1C#N,–,–,–,–,–
COc1ccc(Cl)cc1NC(=O)NC1CCCCC1,–,–,–,–,–
O=C(c1ccc(S(=O)(=O)c2ccccc2Cl)c([N+](=O)[O-])c1)N1CCN(Cc2ccccc2)CC1,–,4.9,·,·,·
Cc1ccc(-c2nn3c(C)nnc3s2)cc1NC(=O)c1ccc(-c2ccc(Cl)cc2Cl)o1,3.2,2.3,6.5,–,6.5
CCOC(=O)CSc1ccc(-c2nc3cc(C)c(C)cc3[nH]2)cn1,–,–,–,–,–
COc1ccc(-c2cc(C#N)nc(N3CCNCC3)n2)cc1,0.4,0.6,–,1.4,2.0
CCc1ccc2[nH]c(=O)c(C(c3nnnn3CC3CCCO3)N3CCCc4ccccc43)cc2c1 (configuration not stated),–,–,–,20,–
Cc1cc(NC(=O)CN2CCN(c3ccccc3F)CC2)nc2c1c(=O)oc1ccccc12,·,·,–,34.3,–
COc1ccc(-c2csc(Nc3ncccc3C)n2)cc1OC,–,–,–,–,–
CCOc1cc(S(=O)(=O)NCc2ccccn2)ccc1Cl,–,–,–,–,–
CC(C)c1ccc2oc(=O)cc(CN3CCN(c4ccc(F)cc4)CC3)c2c1,–,–,–,–,–
CCOC(=O)Cn1c(-c2ccccc2)nc2ccccc2c1=O,–,–,·,·,·
CCOC(=O)c1cnc2c(C)c(C)ccc2c1Nc1ccc(S(=O)(=O)Nc2ncccn2)cc1,–,–,·,·,·
O=C(O)C1C2C=CC(C2)C1C(=O)NCc1ccc(Cl)c(Cl)c1 (configuration not stated),–,–,·,·,·
COC(=O)c1ccccc1NC(=O)c1ccc(COc2ccccc2)o1,–,–,–,–,–
COC(=O)C1=C(C)NC2=C(C(=O)CC(C)(C)C2)C1c1cnn(C)c1C (configuration not stated),–,–,·,·,·
Cc1ccc(-n2nnnc2Sc2ccc(S(=O)(=O)NCCN(C)C)cc2[N+](=O)[O-])cc1,1.6,1.7,·,·,·
CCN1CCN(c2cc(C)c3cc(NC(=O)c4ccc(Br)o4)ccc3n2)CC1,–,–,4.5,–,43
CCCCNC(=O)c1ccc2c(c1)ncn2C1CCCCC1,–,–,·,·,·
COc1cccc(Nc2nc(-c3ccc4c(c3)OCCO4)cs2)c1,–,–,–,37,–
O=C(CSC1=NCCN1)C1COc2ccccc2O1 (configuration not stated),–,–,–,–,–
SMILES,PTEN del growth,bCat KO growth,HUVEC prolif 384,H69AR inhibit,Fibroblast inh
CC(C)NC(=O)c1c2c(nc3ccccc13)CCCC2,–,–,–,33,–
O=C(N=Nc1c(O)[nH]c2ccc(Cl)cc12)c1cc(-c2cccs2)nc2ccccc12,–,–,·,·,·
Cc1ccc(N(CC(=O)N/N=C/c2cccc(Br)c2)S(C)(=O)=O)cc1,–,–,·,·,·
Cc1cc(NCCCn2ccnc2)n2nc(C)c(-c3ccccc3)c2n1,–,–,–,–,–
Cc1cc2c(cc1C)CSC(c1ccccc1O)SC2,–,–,–,–,–
O=c1[nH][nH]c(-c2ccccc2O)c1C(C[N+](=O)[O-])c1ccc(Br)cc1 (configuration not stated),1.6,4.2,·,·,·
O=c1c2ccccc2c2c(O)nc(-c3ccccc3)n2n1Cc1ccccc1,–,–,·,·,·
CC(=O)Nc1cccc(C(=O)/C=C/c2cccs2)c1,1.6,1.5,·,·,·
CCC1=NNc2cccc3c(OC)ccc1c23,–,–,21,–,3.8
CCN(CC)c1cc(C)c2cc(NC(=O)c3ccc(Br)o3)ccc2n1,–,–,28,–,–
CCOC(=O)c1c(NC(=O)Cc2cccs2)sc(C(=O)NC2CCCCC2)c1C,–,–,·,·,·
c1ccc(-c2ccc(-c3nc(-c4ccccn4)no3)cc2)cc1,–,–,–,34,42
CCc1cccc(NC2c3ccccc3C(=O)N2c2cccnc2)c1 (configuration not stated),–,–,–,–,–
CCOc1cc(C#N)c(NC(=O)CSc2nnnn2-c2ccc(OC)cc2)cc1OCC,–,–,–,36,–
Cc1c(NC(=O)C2CCCNC2=O)c(=O)n(-c2ccccc2)n1C (configuration not stated),–,–,–,39,·
c1ccc(/N=C2\N=C(Nc3ccccn3)c3ccccc32)nc1,·,·,2.4,1.0,–
O=C(/C=C/c1ccc(Cl)c([N+](=O)[O-])c1)Nc1ccc(N2CCCC2)cc1,–,–,·,·,·
CCSc1ccccc1C(=O)n1nnc2ccccc21,–,–,–,12.0,–
Cc1ccc(S(=O)(=O)c2ccc(Cl)cc2)cc1S(=O)(=O)NC(C)C(=O)O (configuration not stated),–,–,·,·,·
Cc1cc2occ(CC(=O)OCC(=O)Nc3sc4c(c3C#N)CCC(C)C4)c2cc1C (configuration not stated),–,–,·,·,·
COC(=O)c1ccc2c(c1)C(C)(C)C(/C=C/c1ccccc1O)=[N+]2C,1.8,2.4,·,·,·
COC(=O)c1ccc(S(=O)(=O)N(Cc2cc3cc4c(cc3[nH]c2=O)OCO4)C2CCCCC2)cc1,·,·,–,39,–
CC(C)N=C(NS(=O)(=O)c1ccccc1)C(Cl)(Cl)Cl,2.0,3.5,·,·,·
CCC1CCCCN1c1nc(-c2ccncc2)nc2ccccc12 (configuration not stated),–,–,–,17,–
COc1ccc(/C=C/C(=O)CC(O)(c2ccccc2)C(F)(F)F)cc1 (configuration not stated),–,–,–,38,–
SMILES,PTEN del growth,bCat KO growth,HUVEC prolif 384,H69AR inhibit,Fibroblast inh
COc1ccc(/C(O)=C/c2nc3ccccc3n(-c3ccccc3)c2=O)cc1,–,–,–,23,–
Cc1c(C(=O)N2CCc3ccccc3C2)sc2nc(-c3ccccc3)cn12,–,–,–,–,–
Cc1sc(NC(=O)c2ccc(Cl)s2)c(C(N)=O)c1C,–,–,–,11,–
Clc1ccc(Cn2ncc3c(NCc4ccco4)ncnc32)c(Cl)c1,–,–,–,26.1,·
CCOc1ccc(-c2nnn(CC(=O)Nc3cc(OC)cc(OC)c3)n2)cc1OCC,–,–,–,10,–
Cc1ccc(C)c(/C=C/C(=O)c2ccccc(=O)c2O)c1,–,–,·,·,·
